Among the data in ChEMBL document CHEMBL4725345, “DFG-1 Residue Controls Inhibitor Binding Mode and Affinity, Providing a Basis for Rational Design of Kinase Inhibitor Selectivity” (J Med Chem, 2020) are ΔTm values, retold here.

A value given as a limit tells only on which side of the number the result lay.

For test [1], the target named is Tyrosine-protein kinase JAK1 (Homo sapiens) (UniProt P23458). Kind of test: Binding affinity to JAK1 (unknown origin) assessed as change in melting temperature at 10 uM incubated for 10 mins using SYPRO orange dye by RT-PCR-based fluorescence assay. The method, boiled down:
(§1)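 Recombinant kinase domain at 2 μM in 10 mM HEPES pH 7.5, 500 mM NaCl, mixed with 10 μM inhibitor for 10 min at room temperature; SYPRO orange added at 1:1000; temperature-dependent unfolding fluorescence read on a real-time PCR instrument; Tm shift derived by a previously described method.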

Test [2] has as its target Activin receptor type-1-like (Homo sapiens) (UniProt P37023). Nature of the test: Binding affinity to ACVRL1 (unknown origin) assessed as change in melting temperature at 10 uM incubated for 10 mins using SYPRO orange dye by RT-PCR-based fluorescence assay. The method, boiled down: as §1
In test [3] the target is Activin receptor type-1B (Homo sapiens) (UniProt P36896). Kind of test: Binding affinity to ACVR1B (unknown origin) assessed as change in melting temperature at 10 uM incubated for 10 mins using SYPRO orange dye by RT-PCR-based fluorescence assay. An outline of the steps:
as §1

In test [4] the target is TGF-beta receptor type-1 (Homo sapiens) (UniProt P36897). Nature of the test: Binding affinity to TGFBR1 (unknown origin) assessed as change in melting temperature at 10 uM incubated for 10 mins using SYPRO orange dye by RT-PCR-based fluorescence assay. The method, boiled down: as §1
Test [5] deals with Bone morphogenetic protein receptor type-1B (Homo sapiens) (UniProt O00238). Nature of the test: Binding affinity to BMPR1B (unknown origin) assessed as change in melting temperature at 10 uM incubated for 10 mins using SYPRO orange dye by RT-PCR-based fluorescence assay. An outline of the steps: as §1
Test [6] deals with Bone morphogenetic protein receptor type-2 (Homo sapiens) (UniProt Q13873). Nature of the test: Binding affinity to BMPR2 (unknown origin) assessed as change in melting temperature at 10 uM incubated for 10 mins using SYPRO orange dye by RT-PCR-based fluorescence assay. An outline of the steps: as §1
Test [7] deals with Activin receptor type-2B (Homo sapiens) (UniProt Q13705). Kind of test: Binding affinity to ACTR2B (unknown origin) assessed as change in melting temperature at 10 uM incubated for 10 mins using SYPRO orange dye by RT-PCR-based fluorescence assay. An outline of the steps:
as §1

Test [8] concerns the target Cyclin-G-associated kinase (Homo sapiens) (UniProt O14976). Kind of test: Binding affinity to GAK (unknown origin) assessed as change in melting temperature at 10 uM incubated for 10 mins using SYPRO orange dye by RT-PCR-based fluorescence assay. The method, boiled down:
as §1

Test [9] deals with Serine/threonine-protein kinase pim-1 (Homo sapiens) (UniProt P11309). Nature of the test: Binding affinity to PIM1 (unknown origin) assessed as change in melting temperature at 10 uM incubated for 10 mins using SYPRO orange dye by RT-PCR-based fluorescence assay.
Serine/threonine-protein kinase pim-1 (Homo sapiens), sequence (P11309 whole entry, looked up): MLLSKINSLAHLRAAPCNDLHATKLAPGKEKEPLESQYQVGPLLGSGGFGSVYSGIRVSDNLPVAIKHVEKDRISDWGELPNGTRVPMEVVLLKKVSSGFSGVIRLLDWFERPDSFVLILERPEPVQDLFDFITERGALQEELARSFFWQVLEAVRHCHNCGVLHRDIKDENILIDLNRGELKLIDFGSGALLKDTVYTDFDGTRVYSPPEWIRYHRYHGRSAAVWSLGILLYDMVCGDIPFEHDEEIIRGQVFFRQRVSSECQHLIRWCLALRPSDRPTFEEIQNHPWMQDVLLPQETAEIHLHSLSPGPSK
The target of test [10] is Serine/threonine-protein kinase pim-3 (Homo sapiens) (UniProt Q86V86). Nature of the test: Binding affinity to PIM3 (unknown origin) assessed as change in melting temperature at 10 uM incubated for 10 mins using SYPRO orange dye by RT-PCR-based fluorescence assay. The method, boiled down:
as §1

Test [11] addresses T1, Dual specificity tyrosine-phosphorylation-regulated kinase 2 (Homo sapiens) (UniProt Q92630).
T1 sequence (whole entry): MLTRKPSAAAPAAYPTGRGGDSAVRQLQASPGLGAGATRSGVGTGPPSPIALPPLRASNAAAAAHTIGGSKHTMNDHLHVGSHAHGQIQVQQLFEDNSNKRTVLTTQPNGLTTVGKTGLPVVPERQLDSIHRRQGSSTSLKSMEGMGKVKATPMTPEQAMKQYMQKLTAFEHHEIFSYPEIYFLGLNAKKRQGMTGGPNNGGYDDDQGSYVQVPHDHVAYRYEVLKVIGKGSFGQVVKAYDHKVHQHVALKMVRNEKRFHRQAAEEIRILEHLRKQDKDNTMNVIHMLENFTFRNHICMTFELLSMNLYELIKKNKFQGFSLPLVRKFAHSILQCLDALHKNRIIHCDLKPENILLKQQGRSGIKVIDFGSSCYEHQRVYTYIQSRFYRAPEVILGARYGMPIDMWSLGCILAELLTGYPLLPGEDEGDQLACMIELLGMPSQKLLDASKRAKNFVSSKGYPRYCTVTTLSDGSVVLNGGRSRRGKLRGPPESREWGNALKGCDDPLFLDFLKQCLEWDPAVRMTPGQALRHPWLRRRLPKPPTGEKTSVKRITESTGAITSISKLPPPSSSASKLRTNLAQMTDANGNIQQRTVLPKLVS
Kind of test: Binding affinity to DYRK2 (unknown origin) assessed as change in melting temperature at 10 uM incubated for 10 mins using SYPRO orange dye by RT-PCR-based fluorescence assay. The method, boiled down: as §1

In test [12] the target is Glycogen synthase kinase-3 beta (Homo sapiens) (UniProt P49841). Kind of test: Binding affinity to GSK3B (unknown origin) assessed as change in melting temperature at 10 uM incubated for 10 mins using SYPRO orange dye by RT-PCR-based fluorescence assay. The method, boiled down:
as §1

The target of test [13] is Serine/threonine-protein kinase 17B (Homo sapiens) (UniProt O94768). Kind of test: Binding affinity to DRAK2 (unknown origin) assessed as change in melting temperature at 10 uM incubated for 10 mins using SYPRO orange dye by RT-PCR-based fluorescence assay. The method, boiled down:
as §1

The target of test [14] is Myosin light chain kinase family member 4 (Homo sapiens) (UniProt Q86YV6). Nature of the test: Binding affinity to SgK085 (unknown origin) assessed as change in melting temperature at 10 uM incubated for 10 mins using SYPRO orange dye by RT-PCR-based fluorescence assay. The method, boiled down: as §1
Myosin light chain kinase family member 4 (Homo sapiens), sequence (Q86YV6 whole entry): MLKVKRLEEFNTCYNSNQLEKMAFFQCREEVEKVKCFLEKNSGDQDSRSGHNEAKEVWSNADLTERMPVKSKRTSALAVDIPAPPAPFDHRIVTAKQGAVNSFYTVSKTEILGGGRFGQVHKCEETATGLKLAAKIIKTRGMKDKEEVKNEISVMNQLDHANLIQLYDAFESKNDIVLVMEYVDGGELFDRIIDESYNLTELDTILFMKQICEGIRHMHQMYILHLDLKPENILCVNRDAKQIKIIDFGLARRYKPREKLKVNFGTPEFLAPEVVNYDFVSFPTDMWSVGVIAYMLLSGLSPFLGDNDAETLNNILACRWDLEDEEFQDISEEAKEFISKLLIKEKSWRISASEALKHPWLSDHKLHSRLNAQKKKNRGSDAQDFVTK
Test [15] is filed under the species Homo sapiens. Nature of the test: Binding affinity to RSK4B (unknown origin) assessed as change in melting temperature at 10 uM incubated for 10 mins using SYPRO orange dye by RT-PCR-based fluorescence assay. The method, boiled down: as §1
The target in test [16] is Dual specificity protein kinase CLK4 (Homo sapiens, UniProt Q9HAZ1). As to conditions: dose 10.0 µM, time 10.0 min.
Dual specificity protein kinase CLK4, sequence (Q9HAZ1 whole entry, looked up): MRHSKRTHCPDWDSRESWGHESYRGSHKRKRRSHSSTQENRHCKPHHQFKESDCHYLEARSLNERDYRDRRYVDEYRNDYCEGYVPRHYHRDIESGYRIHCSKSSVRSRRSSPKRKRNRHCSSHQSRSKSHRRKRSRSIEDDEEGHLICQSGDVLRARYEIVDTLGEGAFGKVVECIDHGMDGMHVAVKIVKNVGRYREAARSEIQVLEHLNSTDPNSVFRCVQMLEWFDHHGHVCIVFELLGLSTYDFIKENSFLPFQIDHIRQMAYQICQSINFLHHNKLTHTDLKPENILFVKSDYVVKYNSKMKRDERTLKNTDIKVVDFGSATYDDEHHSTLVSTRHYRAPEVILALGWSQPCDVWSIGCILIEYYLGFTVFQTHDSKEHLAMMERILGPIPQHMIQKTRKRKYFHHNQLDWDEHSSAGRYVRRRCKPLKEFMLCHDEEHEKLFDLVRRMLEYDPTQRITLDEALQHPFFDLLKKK
For test [17], the target named is Dual specificity protein kinase CLK1 (Homo sapiens, UniProt P49759). The note with it: dose 10.0 µM, time 10.0 min.
Dual specificity protein kinase CLK1, sequence (P49759 whole entry, looked up): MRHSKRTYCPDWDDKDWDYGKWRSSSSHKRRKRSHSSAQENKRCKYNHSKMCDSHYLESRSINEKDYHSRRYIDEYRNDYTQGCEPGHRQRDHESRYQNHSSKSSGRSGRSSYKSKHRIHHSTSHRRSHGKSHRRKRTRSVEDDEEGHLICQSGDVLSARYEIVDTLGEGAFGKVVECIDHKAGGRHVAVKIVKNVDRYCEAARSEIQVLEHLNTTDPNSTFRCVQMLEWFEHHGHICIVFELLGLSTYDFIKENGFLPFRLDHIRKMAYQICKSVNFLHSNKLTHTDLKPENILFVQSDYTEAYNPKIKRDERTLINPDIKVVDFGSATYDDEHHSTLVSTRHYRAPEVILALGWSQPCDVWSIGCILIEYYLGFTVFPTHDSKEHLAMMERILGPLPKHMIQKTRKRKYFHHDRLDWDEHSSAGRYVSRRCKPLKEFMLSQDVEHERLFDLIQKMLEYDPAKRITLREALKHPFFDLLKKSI
For test [18], the target named is Dual specificity protein kinase CLK2 (Homo sapiens) (UniProt P49760). As to conditions: dose 10.0 µM, time 10.0 min.

Tyrosine-protein kinase JAK1 (Homo sapiens), sequence (P23458 whole entry, the tested form may be a part): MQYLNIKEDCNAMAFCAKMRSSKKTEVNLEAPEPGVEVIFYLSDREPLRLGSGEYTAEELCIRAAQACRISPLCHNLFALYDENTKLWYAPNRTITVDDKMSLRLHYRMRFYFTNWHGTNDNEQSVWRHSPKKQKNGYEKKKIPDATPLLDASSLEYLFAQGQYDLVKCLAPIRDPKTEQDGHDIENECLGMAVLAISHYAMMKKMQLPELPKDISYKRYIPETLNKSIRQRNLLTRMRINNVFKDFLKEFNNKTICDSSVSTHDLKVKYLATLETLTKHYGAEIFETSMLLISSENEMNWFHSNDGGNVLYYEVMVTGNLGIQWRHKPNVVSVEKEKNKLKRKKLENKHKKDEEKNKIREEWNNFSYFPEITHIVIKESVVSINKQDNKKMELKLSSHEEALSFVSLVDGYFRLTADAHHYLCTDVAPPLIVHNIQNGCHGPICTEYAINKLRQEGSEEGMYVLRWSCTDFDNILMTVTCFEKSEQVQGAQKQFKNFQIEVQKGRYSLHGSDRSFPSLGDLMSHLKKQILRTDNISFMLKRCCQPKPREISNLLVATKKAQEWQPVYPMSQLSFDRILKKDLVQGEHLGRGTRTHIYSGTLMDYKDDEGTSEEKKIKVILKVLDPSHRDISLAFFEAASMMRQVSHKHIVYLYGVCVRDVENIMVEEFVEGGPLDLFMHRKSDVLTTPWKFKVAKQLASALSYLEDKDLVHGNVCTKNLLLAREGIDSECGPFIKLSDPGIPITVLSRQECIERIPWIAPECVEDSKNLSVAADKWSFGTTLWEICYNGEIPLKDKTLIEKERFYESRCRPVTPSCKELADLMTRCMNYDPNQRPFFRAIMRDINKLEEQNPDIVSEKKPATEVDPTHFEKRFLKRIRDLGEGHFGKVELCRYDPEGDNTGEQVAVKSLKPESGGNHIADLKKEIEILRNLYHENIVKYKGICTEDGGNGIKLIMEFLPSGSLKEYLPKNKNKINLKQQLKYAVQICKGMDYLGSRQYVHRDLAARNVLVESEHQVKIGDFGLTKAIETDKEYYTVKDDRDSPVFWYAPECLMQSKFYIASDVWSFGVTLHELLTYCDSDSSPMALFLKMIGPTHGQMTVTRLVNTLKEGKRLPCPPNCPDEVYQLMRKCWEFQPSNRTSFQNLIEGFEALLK
Cyclin-G-associated kinase (Homo sapiens), sequence (O14976 whole entry): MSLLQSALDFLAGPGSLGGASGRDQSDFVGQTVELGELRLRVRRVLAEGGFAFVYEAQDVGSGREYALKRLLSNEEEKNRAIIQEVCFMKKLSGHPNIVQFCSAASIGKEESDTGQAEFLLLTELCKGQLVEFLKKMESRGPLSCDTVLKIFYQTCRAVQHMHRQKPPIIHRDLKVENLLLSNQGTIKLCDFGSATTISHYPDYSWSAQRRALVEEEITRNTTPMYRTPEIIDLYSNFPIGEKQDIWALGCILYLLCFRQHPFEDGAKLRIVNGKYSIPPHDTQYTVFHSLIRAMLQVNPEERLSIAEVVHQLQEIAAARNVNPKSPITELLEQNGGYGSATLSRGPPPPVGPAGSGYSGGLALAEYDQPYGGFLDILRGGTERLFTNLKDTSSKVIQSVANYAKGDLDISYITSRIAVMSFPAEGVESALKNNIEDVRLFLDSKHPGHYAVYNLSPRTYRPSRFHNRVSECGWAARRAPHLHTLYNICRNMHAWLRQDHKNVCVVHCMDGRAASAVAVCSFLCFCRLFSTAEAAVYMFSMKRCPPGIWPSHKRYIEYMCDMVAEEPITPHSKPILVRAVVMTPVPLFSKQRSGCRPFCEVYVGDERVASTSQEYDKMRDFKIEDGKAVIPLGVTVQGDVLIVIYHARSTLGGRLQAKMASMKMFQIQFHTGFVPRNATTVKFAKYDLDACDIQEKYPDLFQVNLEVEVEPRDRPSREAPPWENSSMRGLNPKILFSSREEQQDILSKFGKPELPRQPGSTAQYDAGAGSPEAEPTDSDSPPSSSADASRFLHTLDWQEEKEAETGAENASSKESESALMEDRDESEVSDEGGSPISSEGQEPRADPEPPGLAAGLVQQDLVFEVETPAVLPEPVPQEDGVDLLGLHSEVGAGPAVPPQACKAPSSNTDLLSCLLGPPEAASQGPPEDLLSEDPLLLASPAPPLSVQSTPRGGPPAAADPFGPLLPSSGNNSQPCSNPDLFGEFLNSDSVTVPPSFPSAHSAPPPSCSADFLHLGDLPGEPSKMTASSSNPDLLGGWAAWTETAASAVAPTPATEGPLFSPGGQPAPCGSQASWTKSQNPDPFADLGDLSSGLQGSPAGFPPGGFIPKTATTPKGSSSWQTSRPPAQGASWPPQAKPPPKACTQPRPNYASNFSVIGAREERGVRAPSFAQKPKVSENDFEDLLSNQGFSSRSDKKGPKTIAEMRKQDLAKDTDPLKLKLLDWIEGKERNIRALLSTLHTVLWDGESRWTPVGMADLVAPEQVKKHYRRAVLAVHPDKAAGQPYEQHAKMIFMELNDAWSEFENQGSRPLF
Serine/threonine-protein kinase 17B (Homo sapiens), sequence (O94768 whole entry): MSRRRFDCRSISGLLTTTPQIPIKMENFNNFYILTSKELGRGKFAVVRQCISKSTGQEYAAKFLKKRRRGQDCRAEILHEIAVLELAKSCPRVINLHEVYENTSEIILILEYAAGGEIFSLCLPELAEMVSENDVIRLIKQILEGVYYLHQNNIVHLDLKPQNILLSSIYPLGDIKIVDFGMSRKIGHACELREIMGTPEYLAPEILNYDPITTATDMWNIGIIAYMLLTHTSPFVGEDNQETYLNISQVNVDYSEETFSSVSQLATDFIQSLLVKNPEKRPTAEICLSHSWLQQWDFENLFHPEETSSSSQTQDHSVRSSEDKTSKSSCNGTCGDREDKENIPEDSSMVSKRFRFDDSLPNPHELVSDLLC
Activin receptor type-2B (Homo sapiens), sequence (Q13705 whole entry): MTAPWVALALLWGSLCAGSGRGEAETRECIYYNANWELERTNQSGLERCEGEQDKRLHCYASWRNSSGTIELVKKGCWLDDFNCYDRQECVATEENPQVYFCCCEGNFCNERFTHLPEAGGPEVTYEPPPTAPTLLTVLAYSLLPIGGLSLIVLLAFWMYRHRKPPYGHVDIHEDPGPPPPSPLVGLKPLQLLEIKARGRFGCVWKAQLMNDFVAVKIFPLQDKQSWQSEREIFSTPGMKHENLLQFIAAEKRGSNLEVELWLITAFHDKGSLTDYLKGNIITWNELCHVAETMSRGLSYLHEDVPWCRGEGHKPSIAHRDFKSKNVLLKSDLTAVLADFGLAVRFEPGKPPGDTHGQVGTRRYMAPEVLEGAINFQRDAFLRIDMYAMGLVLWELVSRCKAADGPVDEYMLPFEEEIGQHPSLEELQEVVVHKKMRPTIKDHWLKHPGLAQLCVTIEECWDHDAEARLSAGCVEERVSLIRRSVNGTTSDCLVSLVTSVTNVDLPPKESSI

On to `CC(=O)c1cccc(-c2cnc3ccc(NCC4CC4)nn23)c1`, for which the ΔTm in [1], in test [2], in [3], in test [4], in test [5] and in test [6] was > 6 °C each time. The ΔTm in test [7] was > 6 °C; in [8], > 6 °C; in test [9] it was > 6 °C; in test [10] it was > 6 °C; in [11], > 4 °C; in test [12] it was > 4 °C. Also, the ΔTm in test [13] was > 4 °C; in [14], > 4 °C; in test [15] it was > 4 °C; in [16], > 6 °C; in test [17] it was > 4 °C; in [18], > 4 °C.

Broadly, the ΔTm is the change in melting temperature against a reference sample.
